One assay concerns HL-60. Description: Antiproliferative activity against […] human HL-60 cells assessed as inhibition of cell growth incubated for 72 hrs by alamar blue assay. In kind it is functional, cell-based. To be noted: HL-60, 72 h. Summed up:
(§1)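 Cells seeded 24 h before treatment (HL-60 4 × 10⁴, MCF-7 5 × 10³ per well), then given medium, vehicle (1% ethanol v/v) or serial dilutions (eight concentrations) for 72 h. Alamar Blue (10% v/v) added for 3–5 h at 37 °C in the dark, fluorescence read at ex 530/em 590 nm. Viability expressed relative to vehicle (100%), IC50 from dose–response curves; three experiments in triplicate.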

The test system of a further assay is HT-29. Nature of the assay: Antiproliferative activity against combretastatin A-4 resistant human HT-29 cells assessed as inhibition of cell growth incubated for 72 hrs by SRB assay. To be noted: HT-29, 72 h. In kind it is functional, cell-based. Summed up: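 HT-29 (DMEM Glutamax, 10% FBS) seeded at 1 × 10⁴ cells/well, treated after 24 h with vehicle (1% ethanol v/v) or serial dilutions (eight concentrations) for 72 h; viability measured by sulforhodamine B protocol. Percent viability relative to vehicle control, IC50 from dose–response curves; mean of three experiments in triplicate.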

The subject of the next assay is MCF7. Nature of the assay: Antiproliferative activity against […] human MCF7 cells assessed as inhibition of cell growth incubated for 72 hrs by alamar blue assay. The assay is classed as functional, cell-based. The conditions noted are these: MCF7, 72 h. Summed up: as §1
The next assay addresses Tubulin (Bos taurus) (UniProt Q6B856+Q862L2+Q862F3). Nature of the assay: Inhibition of bovine tubulin polymerisation assessed as fold reduction in Vmax at 10 uM measured every 30 secs for 30 mins by spectrophotometric method relative to control. The assay is classed as protein assay.
Assay [1] relates to Panel NCI-60 (60 carcinoma cell lines). Description: Antiproliferative activity against human panel NCI-60 (60 carcinoma cell lines) assessed as inhibition of cell growth at 10 uM incubated for 72 hrs by SRB assay. The assay is classed as functional, cell-based. On the technique in general: The SRB assay estimates cell density from bound dye.

Calls of active or inactive are those of the source. The rule behind the calls is not given here.

As usually defined, the IC50 is the point on the concentration scale where inhibition reaches its midpoint.

With `COc1cc(N2C(=O)C(Oc3ccccc3)C2c2ccc(SC)cc2)cc(OC)c1OC` (mixture of isomers), the IC50 in the assay with HL-60 was 388 nM; in the assay with HT-29 it was 336 nM; in the assay on MCF7 it was 152 nM.
For `CCSc1ccc(C2C(Oc3ccccc3)C(=O)N2c2cc(OC)c(OC)c(OC)c2)cc1` (mixture of isomers), the IC50 turned out to be 508 nM in the assay on HL-60, 632 nM in the assay with HT-29 and 210 nM in the assay with MCF7.
On the same counts, the results for `CCOc1ccc(C2C(O)C(=O)N2c2cc(OC)c(OC)c(OC)c2)cc1` (mixture of isomers) are 11 nM, 15 nM and 7 nM.
On the same counts, the results for `COc1cc(N2C(=O)C(c3ccccc3)C2c2ccc(O)cc2)cc(OC)c1OC` (mixture of isomers) are > 50000 nM, > 50000 nM and > 50000 nM.
On the same counts, the results for `COc1ccc(C2CC(=O)N2c2cc(OC)c(OC)c(OC)c2)cc1O` (racemic) are 8 nM, 521 nM and 6 nM.
In the case of `COc1ccc(C2CC(=O)N2c2cc(OC)c(OC)c(OC)c2)cc1` (racemic), the IC50 turned out to be 76 nM in the assay on HL-60 and 65 nM in the assay on HT-29.
Take `COc1ccc(C2C(Cl)C(=O)N2c2cc(OC)c(OC)c(OC)c2)cc1` (racemic): the values for the IC50 with HL-60, in the assay on HT-29 and in the assay with MCF7 were 161 nM, 135 nM and 56 nM, respectively.
In the case of `C=CC1C(=O)N(c2cc(OC)c(OC)c(OC)c2)C1c1ccc(SC)cc1` (racemic), the IC50 in the assay on HL-60 was determined as 61 nM; in the assay with HT-29, 113 nM; in the assay with MCF7 it was 51 nM. Also, the fold change (FC) at Tubulin (Bos taurus) worked out at 3.4.
With `COc1cc(N2C(=O)CC2c2ccc(SC)cc2)cc(OC)c1OC` (racemic), the IC50 in the assay with HL-60 amounted to 69 nM; in the assay with HT-29, 108 nM; in the assay on MCF7, 67 nM.
The matching figures for `C=CC1C(=O)N(c2cc(OC)c(OC)c(OC)c2)C1c1ccc(SCC)cc1` (racemic): 320 nM, 257 nM and 181 nM.
For `COc1cc(N2C(=O)C(C3CC3)C2c2ccc(SC)cc2)cc(OC)c1OC` (racemic), the results for the IC50 with HL-60, in the assay with HT-29 and in the assay with MCF7 were 279 nM, 204 nM and 131 nM, respectively.
In the case of `COc1ccc(C2C(Oc3ccccc3)C(=O)N2c2cc(OC)c(OC)c(OC)c2)cc1` (racemic), the IC50 was determined as 19 nM with HL-60, 52 nM in the assay with HT-29 and 23 nM in the assay with MCF7.
Take `CCOc1ccc(C2C(Oc3ccccc3)C(=O)N2c2cc(OC)c(OC)c(OC)c2)cc1` (racemic): the results for the IC50 with HL-60, with HT-29 and with MCF7 were 494 nM, 388 nM and 69 nM, respectively.
On the same counts, the results for `CCSc1ccc(C2C(Cl)C(=O)N2c2cc(OC)c(OC)c(OC)c2)cc1` (racemic) are 385 nM, 238 nM and 251 nM.
Consider `COc1ccc(C2C(O)C(=O)N2c2cc(OC)c(OC)c(OC)c2)cc1O` (racemic), for which the IC50 with HL-60 amounted to 5 nM; with HT-29, 463 nM; in the assay on MCF7 it was 3 nM.
On the same counts, the results for `CCOc1ccc(C2C(Cl)C(=O)N2c2cc(OC)c(OC)c(OC)c2)cc1` (racemic) are 209 nM, 203 nM and 87 nM.
With `CCSc1ccc(C2N(c3cc(OC)c(OC)c(OC)c3)C(=O)C2(Cl)Cl)cc1` (racemic), the IC50 in the assay on HL-60 is 481 nM; with HT-29 it was 554 nM; in the assay on MCF7, 660 nM.
Consider `CCSc1ccc(C2C(C3CC3)C(=O)N2c2cc(OC)c(OC)c(OC)c2)cc1` (racemic), for which the IC50 in the assay with HL-60 came to 803 nM; with HT-29, 1560 nM; in the assay on MCF7, 606 nM.
The matching figures for `CCSc1ccc(C2CC(=O)N2c2cc(OC)c(OC)c(OC)c2)cc1` (racemic): 204 nM, 311 nM and 141 nM.
As to `CCSc1ccc(C2C(c3ccccc3)C(=O)N2c2cc(OC)c(OC)c(OC)c2)cc1` (racemic), the IC50 is 430 nM in the assay on HL-60, 3140 nM with HT-29 and 380 nM in the assay with MCF7.
For `CCOc1ccc(C2CC(=O)N2c2cc(OC)c(OC)c(OC)c2)cc1` (racemic), the results for the IC50 with HL-60, in the assay with HT-29 and in the assay with MCF7 were 88 nM, 65 nM and 64 nM, respectively.
The matching figures for `CCOc1ccc(C2N(c3cc(OC)c(OC)c(OC)c3)C(=O)C2(Cl)Cl)cc1` (racemic): 182 nM, 325 nM and 270 nM.
Consider `COc1cc(N2C(=O)C(Cl)C2c2ccc(SC)cc2)cc(OC)c1OC` (racemic), for which, in assay [1], the inhibition entry was “Active”. For the same molecule, the IC50 amounted to 522 nM in the assay with HL-60, 137 nM in the assay on HT-29 and 73 nM with MCF7. On Tubulin (Bos taurus), the fold change (FC) was found to be 2.
On to `C=CC1C(=O)N(c2cc(OC)c(OC)c(OC)c2)C1c1ccc(OC)cc1` (racemic), for which the IC50 in the assay with HL-60 worked out at 33 nM; in the assay with HT-29 it was 10 nM; in the assay with MCF7, 17 nM.
The matching figures for `C=CC1C(=O)N(c2cc(OC)c(OC)c(OC)c2)C1c1ccc(OCC)cc1` (racemic): 35 nM, 97 nM and 14 nM.
On the same counts, the results for `COc1cc(N2C(=O)C(Cl)(Cl)C2c2ccc(SC)cc2)cc(OC)c1OC` (racemic) are 223 nM, 306 nM and 291 nM.
The matching figures for `COc1ccc(C2N(c3cc(OC)c(OC)c(OC)c3)C(=O)C2(Cl)Cl)cc1` (racemic): 144 nM, 271 nM and 133 nM.
For the molecule `CCSc1ccc(C2C(O)C(=O)N2c2cc(OC)c(OC)c(OC)c2)cc1` (racemic), the IC50 in the assay on HL-60 amounted to 16 nM; in the assay with HT-29, 12 nM; in the assay on MCF7, 6 nM.
For the molecule `CCOc1ccc(C2C(c3ccccc3)C(=O)N2c2cc(OC)c(OC)c(OC)c2)cc1` (racemic), the IC50 is 74 nM in the assay on HL-60, 75 nM in the assay with HT-29 and 50 nM with MCF7.
The matching figures for `COc1ccc(C2C(O)C(=O)N2c2cc(OC)c(OC)c(OC)c2)cc1` (racemic): 13 nM, 12 nM and 4 nM.
On the same counts, the results for `COc1ccc([C@@H]2[C@@H](Oc3ccccc3)C(=O)N2c2cc(OC)c(OC)c(OC)c2)cc1O` (relative stereo) are 7 nM, 692 nM and 23 nM.

The record behind these values is ChEMBL document CHEMBL5252538, “β-Lactam analogues of combretastatin A-4 prevent metabolic inactivation by glucuronidation in chemoresistant HT-29 colon cancer cells” (Eur J Med Chem, 2017).
